Laboratory results: ChEMBL document CHEMBL1146333, “Synthesis and antitumor evaluation of a novel series of triaminotriazine derivatives” (Bioorg Med Chem, 2007)
Calls of active or inactive are those of the source. The calls are words filed in the database; no cut-off is given here.

Assays:
HT-29 [1] = assay: Growth inhibition of human HT29 cells at 10 uM after 72 hrs by SRB assay; assay type: functional; conditions: for inhibition at 10 µM: HT-29, 72 h
How it was run: (§1)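 SRB growth assay on HCT-116 or HT-29 cells (RPMI-1640, 10% FBS, 37 °C, 5% CO2). Seeded at 6000 cells/well, attached overnight, exposed in triplicate at 10 μM for 72 h. Cells TCA-fixed, SRB-stained, A515 read. Percent inhibition = [1 − A515 treated/A515 control] × 100; mean of three determinations.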

HCT-116 [2] = assay: Growth inhibition of human HCT116 cells at 10 uM after 72 hrs by SRB assay; assay type: functional; conditions: for inhibition at 10 µM: HCT-116, 72 h; how it was run: as §1
HT-29 [3] = assay: Growth inhibition of human HT29 cells after 72 hrs by SRB assay; assay type: functional, cell-based; conditions: HT-29, 72 h
How it was run: (§2)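 HCT-116 and HT-29 human colorectal lines (ATCC) grown in RPMI-1640 with 10% FBS, 2 mmol/L glutamine, penicillin/streptomycin, at 37 °C in 5% CO2. Seeded at 6000 cells/well, attached overnight, then treated in triplicate with graded concentrations for 72 h. Cells fixed in 10% TCA, stained with SRB, and A515 read. IC50 obtained by the Logit method; mean of three independent tests.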

HCT-116 [4] = assay: Growth inhibition of human HCT116 cells after 72 hrs by SRB assay; assay type: functional, cell-based; conditions: HCT-116, 72 h; how it was run: as §2
[5] = Cmax in Sprague-Dawley rat at 10 mg/kg, po after 15 mins; assay type: ADME, organism-based; design: dose 10 mg/kg, route oral; conditions: in vivo
How it was run: (§3)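 Sprague–Dawley rats given one oral gavage dose of 10 mg/kg suspended in 0.5% CMC-Na. Orbital-sinus blood drawn at 0, 5, 15, 30 min and 1, 2, 4, 6, 8 h; plasma frozen at −70 °C, extracted with EtOAc, and quantified by LC–MS/MS. Cmax and Tpeak read directly from the data; t1/2 = 0.693/k; mean ± SD.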

[6] = Oral bioavailability in Sprague-Dawley rat at 10 mg/kg; assay type: ADME, organism-based; conditions: in vivo
How it was run: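 Rats received 10 mg/kg oral (0.5% CMC-Na) or 2 mg/kg iv (PEG400:cremophor 100:15). Serial plasma samples, 0–8 h, quantified by LC–MS/MS after EtOAc extraction. F = (AUCoral × Dose_iv)/(AUC_iv × Dose_oral) × 100%.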

[7] = Elimination half life in Sprague-Dawley rat at 10 mg/kg, po; assay type: ADME, organism-based; design: dose 10 mg/kg, route oral; conditions: in vivo; how it was run: as §3
[8] = Elimination half life in Sprague-Dawley rat at 2 mg/kg, iv; assay type: ADME, organism-based; design: dose 2 mg/kg, route intravenous; conditions: in vivo
How it was run: (§4)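 Sprague–Dawley rats acclimatized one week, then given one iv dose of 2 mg/kg in PEG400:cremophor (100:15, v/v). Orbital-sinus blood drawn under light ether at 0, 5, 15, 30 min and 1, 2, 4, 6, 8 h; plasma stored at −70 °C.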

[9] = Mean resident time in Sprague-Dawley rat at 10 mg/kg, po; assay type: ADME, organism-based; design: dose 10 mg/kg, route oral; conditions: in vivo; how it was run: as §3
[10] = Mean resident time in Sprague-Dawley rat at 2 mg/kg, iv; assay type: ADME, organism-based; design: dose 2 mg/kg, route intravenous; conditions: in vivo; how it was run: as §4
Rattus norvegicus = assay: Volume of distribution in Sprague-Dawley rat at 2 mg/kg, iv; assay type: ADME, organism-based; design: dose 2 mg/kg, route intravenous; conditions: in vivo; how it was run: as §4
[11] = Clearance in Sprague-Dawley rat at 2 mg/kg, iv; assay type: ADME, organism-based; design: dose 2 mg/kg, route intravenous; conditions: in vivo; how it was run: as §4
Mus musculus [12] = assay: Increase in body weight in KM mouse at 100 mg/kg, ip; assay type: functional; conditions: route intraperitoneal
Mus musculus [13] = assay: Increase in body weight in KM mouse at 200 mg/kg, ip after 7 days; assay type: functional; conditions: route intraperitoneal
How it was run: (§5)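 Sarcoma 180 cells implanted in the axilla of female KM mice (6–8 weeks) on Day 0, randomized on Day 1 (control 20/group, treated 10/group). Treated mice got 200 mg/kg ip once daily for 7 days, suspended in 0.5% CMC. Mice killed 24 h after the last dose; body and tumor weights taken. Inhibition = (control − treated mean tumor weight)/control mean tumor weight × 100%.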

Mus musculus [14] = assay: Tumor weight in KM mouse at 100 mg/kg, ip; assay type: functional; conditions: route intraperitoneal
Mus musculus [15] = assay: Tumor weight in KM mouse at 200 mg/kg, ip after 7 days; assay type: functional; conditions: route intraperitoneal; how it was run: as §5
Sarcoma-180 = assay: Antitumor activity in sarcoma180 cells implanted in KM mouse at 200 mg/kg, ip after 7 days; assay type: functional; conditions: route intraperitoneal; how it was run: as §5

SMILES | inhibition at 10 µM (HT-29 [1]) [%] | inhibition at 10 µM (HCT-116 [2]) [%] | also measured
NS(=O)(=O)c1ccc(Nc2nc(N3CCOCC3)nc(N3CCOCC3)n2)cc1 | – | – | Activity (HT-29 [1]): inactive; Activity (HCT-116 [2]): inactive
c1ccc(Nc2nc(N3CCOCC3)nc(N3CCOCC3)n2)cc1 | 80.5 | 44.9 | –
Fc1ccc(Nc2nc(N3CCOCC3)nc(N3CCOCC3)n2)cc1 | 80.2 | – | Activity (HCT-116 [2]): inactive
Clc1ccc(Nc2nc(Nc3ccccc3)nc(N3CCOCC3)n2)cc1 | 87.1 | 51.7 | IC50 (HT-29 [3]): 37 µM
c1ccc(Nc2nc(Nc3ccccc3)nc(N3CCOCC3)n2)cc1 | 85 | 81.3 | IC50 (HT-29 [3]): 31 µM; IC50 (HCT-116 [4]): 4.7 µM
COc1ccc(Nc2nc(Nc3ccc(F)cc3)nc(N3CCOCC3)n2)cc1 | 82.3 | – | Activity (HCT-116 [2]): inactive
COc1ccc(Nc2nc(NCCN3CCOCC3)nc(Nc3ccccc3)n2)cc1 | 74.6 | – | Activity (HCT-116 [2]): inactive
Fc1ccc(Nc2nc(Nc3ccccc3)nc(N3CCOCC3)n2)cc1 | 90 | 60.1 | –
C1CN(c2nc(N3CCOCC3)nc(N3CCOCC3)n2)CCO1 | – | – | Activity (HT-29 [1]): inactive; Activity (HCT-116 [2]): inactive
COc1ccc(Nc2nc(N3CCOCC3)nc(N3CCOCC3)n2)cc1 | 74.2 | 6.9 | –
OCCN1CCN(c2nc(Nc3ccccc3)nc(Nc3ccccc3)n2)CC1 | 76.1 | 22 | –
c1ccc(CNc2nc(NCc3ccccc3)nc(N3CCOCC3)n2)cc1 | 50 | – | Activity (HCT-116 [2]): inactive
COc1cccc(Nc2nc(Nc3ccccc3)nc(N3CCOCC3)n2)c1 | 87.4 | 82.6 | IC50 (HT-29 [3]): 39 µM
COc1ccc(Nc2nc(Nc3ccc(SC)cc3)nc(N3CCOCC3)n2)cc1OC | 81.4 | 79.2 | –
COc1ccccc1Nc1nc(Nc2ccccc2)nc(N2CCOCC2)n1 | 89.3 | 78.3 | –
CCOc1ccc(Nc2nc(Nc3ccccc3)nc(N3CCOCC3)n2)cc1 | 87.5 | 64.1 | –
COc1ccc(Nc2nc(NCCO)nc(Nc3ccccc3)n2)cc1 | 13.7 | – | Activity (HCT-116 [2]): inactive
c1ccc(CNc2nc(N3CCOCC3)nc(N3CCOCC3)n2)cc1 | 5.2 | – | Activity (HCT-116 [2]): inactive
COc1ccc(Nc2nc(Nc3ccc(S(N)(=O)=O)cc3)nc(N3CCOCC3)n2)cc1 | 83.2 | 69 | –

SMILES | inhibition at 10 µM (HT-29 [1]) [%] | inhibition at 10 µM (HCT-116 [2]) [%] | also measured
Brc1ccc(Nc2nc(Nc3ccccc3)nc(N3CCOCC3)n2)cc1 | 89.7 | 77.7 | IC50 (HT-29 [3]): 25 µM
COc1ccc(Nc2nc(Nc3ccccc3)nc(N3CCOCC3)n2)cc1OC | 76.4 | 84.7 | IC50 (HCT-116 [4]): 0.92 µM
CSc1ccc(Nc2nc(Nc3ccc(C)cc3)nc(N3CCOCC3)n2)cc1 | 54.1 | 71.1 | IC50 (HCT-116 [4]): 120 µM
NS(=O)(=O)c1ccc(Nc2nc(Nc3ccccc3)nc(N3CCOCC3)n2)cc1 | 80.4 | 96.2 | IC50 (HCT-116 [4]): 2 µM
COc1ccc(Nc2nc(Nc3ccccc3)nc(N3CCN(CCO)CC3)n2)cc1 | 77.3 | 19 | –
COc1ccc(Nc2nc(Nc3ccccc3)nc(N3CCOCC3)n2)cc1 | 100 | 81.4 | IC50 (HT-29 [3]): 30 µM; IC50 (HCT-116 [4]): 0.76 µM; Cmax [5]: 1290 ng/mL; bioavailability [6]: 30.9%; half-life [7]: 1.16 h; half-life [8]: 1.09 h; MRT [9]: 1.88 h; MRT [10]: 1.06 h; Vdss (Rattus norvegicus): 2.11 L/kg; clearance [11]: 22.7 mL/min/kg; Activity (Mus musculus [12]): 29.3 g; Activity (Mus musculus [13]): 27.3 g; Activity (Mus musculus [14]): 1.65 g; Activity (Mus musculus [15]): 0.89 g; Activity (Sarcoma-180): 40.7%
c1ccc(CNc2nc(Nc3ccccc3)nc(N3CCOCC3)n2)cc1 | 90.5 | 48.7 | –
COc1ccc(Nc2nc(NCc3ccccc3)nc(N3CCOCC3)n2)cc1 | 88.4 | 20.1 | –
NS(=O)(=O)c1ccc(Nc2nc(NCc3ccccc3)nc(N3CCOCC3)n2)cc1 | 68.6 | – | Activity (HCT-116 [2]): inactive
Fc1ccc(Nc2nc(Nc3ccc(OC(F)(F)F)cc3)nc(N3CCOCC3)n2)cc1 | 85.5 | 62 | –
OCCNc1nc(Nc2ccccc2)nc(Nc2ccccc2)n1 | 33.9 | – | Activity (HCT-116 [2]): inactive
FC(F)(F)Oc1ccc(Nc2nc(Nc3ccccc3)nc(N3CCOCC3)n2)cc1 | 87.3 | 63.4 | –
COc1ccc(Nc2nc(Nc3ccc(OC)cc3)nc(N3CCOCC3)n2)cc1 | 80.6 | 53.3 | IC50 (HT-29 [3]): 100 µM
NC(=O)c1ccc(Nc2nc(Nc3ccccc3)nc(N3CCOCC3)n2)cc1 | 87.8 | 85.8 | IC50 (HT-29 [3]): 8.1 µM; IC50 (HCT-116 [4]): 9.6 µM
Fc1ccc(Nc2nc(NCc3ccccc3)nc(N3CCOCC3)n2)cc1 | 87.1 | 10.1 | –
COc1ccc(Nc2nc(Nc3ccc(OC)cc3)nc(N3CCN(CCO)CC3)n2)cc1 | 49.3 | – | Activity (HCT-116 [2]): inactive
Cc1ccc(CNc2nc(Nc3ccccc3)nc(N3CCOCC3)n2)cc1 | 75.3 | 15.7 | –
c1ccc(Nc2nc(NCCN3CCOCC3)nc(Nc3ccccc3)n2)cc1 | 23.4 | 30.1 | –
